Measurements from different studies.
Each line is one published result; the experiments were not run side by side.
DYRK1B: Dual specificity tyrosine-phosphorylation-regulated kinase 1B (DYRK1B, Homo sapiens, UniProt Q9Y463)
PTGS2: Prostaglandin G/H synthase 2 (PTGS2, Homo sapiens, UniProt P35354)

With `NS(=O)(=O)c1ccc(Nc2nc(-c3ccc(F)cc3)c3ccccc3n2)cc1` the remaining binding was 54% (CREB-binding protein (CREBBP, Homo sapiens, UniProt Q92793); binding, competition with immobilised ligand; 1 µM).
The remaining activity of `O=C(O)c1ccc2c(c1)nc(Nc1ccc(F)c(Cl)c1)c1ncncc12` is reported as 60% (DYRK1B; enzyme activity, inhibitor, radiometric; 1 µM).
The ΔTm of `Cc1cnc(Nc2ccc(OCCN3CCCC3)cc2)nc1Nc1cccc(S(=O)(=O)NC(C)(C)C)c1` is reported as 3.38 °C (Bromodomain testis-specific protein, BD1 (BRDT, Homo sapiens, UniProt Q58F21); thermal stability, DSF; 10 µM).
`O=c1cc(-c2ccc(O)cc2)oc2cc(O)cc(O)c12` gave an inhibition of 16.4% (PTGS2; enzyme activity, inhibitor; 0.49 µg/mL).
For `Cc1cc2c(cc1N1C(=O)c3cccc4c(Cl)ccc(c34)C1=O)n(C)c(=O)n2C`, the ΔTm was 0.3 °C (Transcription intermediary factor 1-beta (TRIM28, Homo sapiens, UniProt Q13263); thermal stability, DSF; 10 µM).
`C[S+]([O-])c1ccc(-c2nc(-c3ccncc3)c(-c3ccc(F)cc3)[nH]2)cc1` (centres unmarked) has a ΔTm of 0.59 °C (Bromodomain testis-specific protein, BD2 (BRDT, Homo sapiens, UniProt Q58F21); thermal stability, DSF; 10 µM).
`O=C(O)c1ccc(O)cc1` has an inhibition of 19.4% (PTGS2; enzyme activity, inhibitor; 0.49 µg/mL).
`O=C(O)c1ccc2c(c1)nc(Nc1cccc(F)c1)c1ccncc12` gave a remaining activity of 13% (DYRK1B; enzyme activity, inhibitor, radiometric; 1 µM).
